Data on 47 molecules can be found in ChEMBL document CHEMBL4028870, “Controlling Plasma Stability of Hydroxamic Acids: A MedChem Toolbox” (J Med Chem, 2017).

Data set [1] can be described thus: Half life in rat plasma at 10 uM up to 360 mins by LC-MS/MS analysis. It is filed as ADME, cell-free. Put shortly:
(§1)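 Plasma incubated in duplicate at 37 °C with 10 µM test compound (1% methanol; from 1 mM methanol stock). Samples taken at 0, 15, 30, 60, 120, 240 and 360 min and quenched with 9 volumes of ice-cold methanol containing 500 nM internal standard, then centrifuged. Analyte/IS area ratios were quantified by LC-MS/MS as % remaining versus T0. t1/2 = −0.693/k, with k from the slope of log % remaining versus time.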

The nature of data set [2]: Half life in human plasma at 10 uM up to 360 mins by LC-MS/MS analysis. It is filed as ADME, cell-free. Summed up:
as §1

Another data set concerns Plasma. Kind of data set: Stability in rat plasma at 10 uM up to 360 mins in presence of EDTA by LC-MS/MS analysis. It is filed as ADME, cell-free. Conditions: 6 h. Summed up:
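Rat plasma incubated in duplicate at 37 °C with 10 µM test compound (1% methanol), plus either 1 mM DTNB (11) or 0.5 mM EDTA (12). Duplicate controls used methanol in place of the inhibitor. Samples taken from 0 to 360 min and quenched with 9 volumes of cold methanol containing internal standard. Remaining compound measured by LC-MS/MS relative to T0.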

The target of data set [3] is T1, Liver carboxylesterase 1 (Homo sapiens, UniProt P23141).
T1 sequence (P23141 whole entry): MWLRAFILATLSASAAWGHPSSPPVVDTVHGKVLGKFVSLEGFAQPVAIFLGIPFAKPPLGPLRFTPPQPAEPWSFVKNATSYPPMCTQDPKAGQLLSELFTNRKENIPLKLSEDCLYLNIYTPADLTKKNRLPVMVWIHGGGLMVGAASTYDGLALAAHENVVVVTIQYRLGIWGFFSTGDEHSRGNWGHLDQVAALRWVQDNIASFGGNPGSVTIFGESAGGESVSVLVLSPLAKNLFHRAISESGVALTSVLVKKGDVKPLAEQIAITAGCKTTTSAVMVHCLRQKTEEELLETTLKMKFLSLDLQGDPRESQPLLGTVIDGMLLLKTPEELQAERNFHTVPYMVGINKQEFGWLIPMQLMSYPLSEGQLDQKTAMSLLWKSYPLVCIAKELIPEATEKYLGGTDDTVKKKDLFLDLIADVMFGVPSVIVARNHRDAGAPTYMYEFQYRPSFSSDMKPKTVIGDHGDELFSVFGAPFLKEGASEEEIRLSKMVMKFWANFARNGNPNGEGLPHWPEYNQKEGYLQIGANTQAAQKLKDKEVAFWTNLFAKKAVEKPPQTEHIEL
Kind of data set: Drug metabolism assessed as human CES1-mediated compound hydrolysis after 6 hrs. In kind it is ADME.

In data set [4] the target is T2, Liver carboxylesterase 1 (Mus musculus, UniProt Q8VCC2).
T2 sequence (Q8VCC2 whole entry): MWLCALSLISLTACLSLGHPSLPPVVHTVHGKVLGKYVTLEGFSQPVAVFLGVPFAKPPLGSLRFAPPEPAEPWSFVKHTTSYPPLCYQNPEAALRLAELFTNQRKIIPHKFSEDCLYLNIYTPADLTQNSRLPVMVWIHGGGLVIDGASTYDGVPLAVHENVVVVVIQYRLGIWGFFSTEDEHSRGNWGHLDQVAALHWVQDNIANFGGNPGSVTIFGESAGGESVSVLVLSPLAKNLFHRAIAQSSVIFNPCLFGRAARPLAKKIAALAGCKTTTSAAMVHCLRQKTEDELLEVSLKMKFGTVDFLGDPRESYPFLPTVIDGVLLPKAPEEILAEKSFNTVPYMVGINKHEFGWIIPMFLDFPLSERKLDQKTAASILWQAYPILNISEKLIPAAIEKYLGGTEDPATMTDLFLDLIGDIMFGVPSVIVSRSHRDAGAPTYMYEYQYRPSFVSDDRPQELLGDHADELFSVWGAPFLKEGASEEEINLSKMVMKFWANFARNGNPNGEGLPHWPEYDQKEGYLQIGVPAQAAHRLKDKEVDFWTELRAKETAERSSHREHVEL
Kind of data set: Drug metabolism assessed as mouse CES1-mediated compound hydrolysis after 6 hrs. In kind it is ADME.

Turning to `CC(Cc1ccccc1)(C(=O)NO)C(=O)NCc1ccccc1` (stereo not drawn), the half-life at 10 µM in data set [1] was 1.5 h; in data set [2], more than 6 h. Also, the Stability result with Plasma is given as “Unstable”.
For the molecule `O=C(NO)C1Cc2ccccc2CN1S(=O)(=O)c1ccccc1` (stereo not drawn), the half-life at 10 µM in data set [1] is 0.7 h; in data set [2] it was more than 6 h. The Stability result in the data set with Plasma is listed as “Unstable”.
On to `CC(CCc1ccccc1)C(=O)NO` (stereo not drawn), for which the half-life at 10 µM in data set [1] and in data set [2] was more than 6 h throughout.
`O=C(CCCCc1ccccc1)NO`: the half-life at 10 µM in data set [1] is 0.9 to 0.93 h; in data set [2], more than 6 h. The Stability result with Plasma is on record as “Unstable”.
On to `O=C(CCCC1CCCCC1)NO`, for which the half-life at 10 µM in data set [1] was 0.05 h; in data set [2], more than 6 h. The Drug metabolism entry on Liver carboxylesterase 1 [3] and on Liver carboxylesterase 1 [4] was “Metabolite_Detected” each time.
Regarding `O=C(NO)C(Cc1ccccc1)C(=O)NCc1ccncc1` (stereo not drawn), the half-life at 10 µM in data set [1] was 3.3 h; in data set [2] it was more than 6 h. The Stability result in the data set on Plasma is recorded as “Unstable”.
Consider `O=C(NO)C(Cc1ccccc1)C(=O)NCc1ccc(F)cc1` (stereo not drawn), for which the Stability entry in the data set with Plasma was “Unstable”.
As to `O=C(CC(=O)NCc1ccccc1)NO`, the half-life at 10 µM in data set [1] and in data set [2] was more than 6 h each time.
`O=C(CC12CC3CC(CC(C3)C1)C2)NO`: the half-life at 10 µM in data set [1] and in data set [2] was more than 6 h throughout.
On to `O=C(/C=C/c1ccc(S(=O)(=O)Nc2ccccc2)cc1)NO`, for which the half-life at 10 µM in data set [1] and in data set [2] was more than 6 h throughout.
On to `O=C(CC(=O)NCc1ccc(F)cc1)NO`, for which the half-life at 10 µM in data set [1] and in data set [2] was more than 6 h throughout.
With `O=C(C=C(c1ccccc1)c1ccccc1)NO`, the half-life at 10 µM in data set [1] and in data set [2] was more than 6 h each time. For the same molecule, the Drug metabolism result on Liver carboxylesterase 1 [3] and on Liver carboxylesterase 1 [4] was “Metabolite_Detected” each time.
`O=C(NO)[C@H](Cc1ccccc1)NS(=O)(=O)c1ccccc1`: the half-life at 10 µM is 0.1 h in data set [1] and more than 6 h in data set [2]. The Stability entry in the data set with Plasma is given as “Unstable”.
As to `O=C(CCCCCc1ccccc1)NO`, the half-life at 10 µM in data set [1] was 4.5 h; in data set [2] it was more than 6 h. Also, the Stability entry with Plasma is recorded as “Unstable”.
Take `O=C(CC1CCCCC1)NO`: the half-life at 10 µM in data set [1] and in data set [2] was more than 6 h throughout.
Turning to `O=C(CCC(=O)Nc1ccccc1)NO`, the half-life at 10 µM is 0.43 h in data set [1] and 2.4 h in data set [2]. For the same molecule, the Drug metabolism entry on Liver carboxylesterase 1 [3] and at Liver carboxylesterase 1 [4] was “Metabolite_Detected” in each case.
Consider `O=C(NO)C(Cc1ccncc1)C(=O)NCc1ccccc1` (stereo not drawn), for which the values for the half-life at 10 µM in data set [1] and in data set [2] were 4.5 h and more than 6 h, respectively. For the same molecule, the Stability result in the data set on Plasma was “Unstable”.
In the case of `O=C(CCNC(=O)c1ccccc1)NO`, the half-life at 10 µM in data set [1] was 2.5 h; in data set [2] it was more than 6 h. Besides, in the data set on Plasma, the Stability result is recorded as “Unstable”.
In the case of `O=C(NO)C1CCN(C(=O)c2ccccc2)C1` (stereo not drawn), the half-life at 10 µM in data set [1] and in data set [2] was more than 6 h in each case.
In the case of `O=C(CC(=O)Nc1ccccc1)NO`, the half-life at 10 µM in data set [1] and in data set [2] was more than 6 h in each case.
For the molecule `CC(C)(C(=O)NO)C(=O)NCc1ccccc1`, the half-life at 10 µM in data set [1] and in data set [2] was more than 6 h each time.
In the case of `O=C(NO)C(CCc1ccccc1)Cc1ccccc1` (stereo not drawn), the half-life at 10 µM in data set [1] and in data set [2] was more than 6 h in each case.
On to `CC(C(=O)NO)C(=O)NCc1ccccc1` (stereo not drawn), for which the half-life at 10 µM in data set [1] and in data set [2] was more than 6 h throughout.
As for `CC(C)[C@H](C(=O)NO)N(Cc1ccccc1)S(=O)(=O)c1ccccc1`, the half-life at 10 µM in data set [1] and in data set [2] was more than 6 h throughout.
On to `O=C(N[C@@H](CO)C(=O)NO)c1ccc(-c2ccccc2)cc1`, for which the half-life at 10 µM in data set [1] and in data set [2] was more than 6 h throughout.
Turning to `CS(=O)(=O)C(CCc1ccccc1)(Cc1ccccc1)C(=O)NO` (stereo not drawn), the half-life at 10 µM in data set [1] and in data set [2] was more than 6 h in each case.
On to `O=C(CCNCc1ccccc1)NO`, for which the values for the half-life at 10 µM in data set [1] and in data set [2] were 2.1 h and more than 6 h, respectively. The Stability entry in the data set on Plasma is listed as “Unstable”.
As for `CC(CCc1ccccc1)(C(=O)NO)S(=O)(=O)c1ccccc1` (stereo not drawn), the half-life at 10 µM in data set [1] and in data set [2] was more than 6 h in each case.
As for `O=C(NO)C1(C(=O)NCc2ccccc2)CC1`, the half-life at 10 µM in data set [1] and in data set [2] was more than 6 h throughout.
Take `O=C(CCC1CCCCC1)NO`: the results for the half-life at 10 µM in data set [1] and in data set [2] were 0.06 h and more than 6 h, respectively. In addition, the Drug metabolism entry at Liver carboxylesterase 1 [3] and at Liver carboxylesterase 1 [4] was “Metabolite_Detected” each time.
As for `O=C(CNC(=O)Cc1ccccc1)NO`, the half-life at 10 µM is 0.29 h in data set [1] and more than 6 h in data set [2]. In addition, in the data set on Plasma, the Stability result is recorded as “Unstable”.
As to `O=C(NO)C1(NS(=O)(=O)c2ccccc2)CCOCC1`, the half-life at 10 µM in data set [1] and in data set [2] was more than 6 h in each case.
On to `C[C@H](NCc1ccccc1)C(=O)NO`, for which the half-life at 10 µM in data set [1] and in data set [2] was more than 6 h throughout.
For the molecule `O=C(CNC(=O)c1ccccc1)NO`, the half-life at 10 µM in data set [1] was 0.58 h; in data set [2], more than 6 h. For the same molecule, in the data set on Plasma, the Stability entry is “Unstable”.
`O=C(NO)C(Cc1ccc2ccccc2c1)C(=O)NCc1ccccc1` (stereo not drawn): the half-life at 10 µM is 0.1 h in data set [1] and more than 6 h in data set [2]. For the same molecule, the Stability result in the data set on Plasma is given as “Unstable”. Further, the Drug metabolism result at Liver carboxylesterase 1 [3] and at Liver carboxylesterase 1 [4] was “Metabolite_Detected” each time.
For `O=C(NCC(C(=O)NO)N1CCCCC1)c1ccccc1` (stereo not drawn), the values for the half-life at 10 µM in data set [1] and in data set [2] were 0.4 h and more than 6 h, respectively. The Stability result with Plasma is reported as “Unstable”.
Take `O=C(CNCCc1ccccc1)NO`: the half-life at 10 µM in data set [1] was 0.5 h; in data set [2], more than 6 h. Besides, in the data set on Plasma, the Stability entry is on record as “Unstable”.
With `O=C(NO)[C@@H](Cc1ccccc1)N(Cc1ccccc1)S(=O)(=O)c1ccccc1`, the half-life at 10 µM in data set [1] and in data set [2] was more than 6 h throughout.
For the molecule `O=C(NO)[C@H](Cc1ccccc1)NCc1ccccc1`, the half-life at 10 µM in data set [1] was 1.8 h; in data set [2], more than 6 h. Also, in the data set on Plasma, the Stability entry was “Unstable”.
Turning to `O=C(NO)C(CCc1ccccc1)S(=O)(=O)c1ccccc1` (stereo not drawn), the half-life at 10 µM in data set [1] and in data set [2] was more than 6 h in each case.
As for `O=C(CNCc1ccccc1)NO`, the half-life at 10 µM in data set [1] is 3.6 h; in data set [2] it was more than 6 h. Also, in the data set with Plasma, the Stability entry is “Unstable”.
Regarding `O=C(/C=C/c1ccc(-c2ccccc2)cc1)NO`, the half-life at 10 µM in data set [1] and in data set [2] was more than 6 h in each case.
Consider `CC(Cc1ccccc1)(C(=O)NO)C(=O)NCc1ccc(F)cc1` (stereo not drawn), for which, in the data set on Plasma, the Stability entry is given as “Unstable”.
For the molecule `CC(C(=O)NO)C(=O)NCc1ccc(F)cc1` (stereo not drawn), the half-life at 10 µM in data set [1] and in data set [2] was more than 6 h each time.
With `O=C(CCCCCCc1ccccc1)NO`, the half-life at 10 µM in data set [1] and in data set [2] was more than 6 h each time.
As for `O=C(/C=C/c1ccc(Cl)cc1Cl)NO` [CINNAMIC ACID HYDROXAMATE], the half-life at 10 µM in data set [1] and in data set [2] was more than 6 h in each case.
For the molecule `CCCCc1nc2cc(/C=C/C(=O)NO)ccc2n1CCN(CC)CC` [PRACINOSTAT], the half-life at 10 µM in data set [1] and in data set [2] was more than 6 h each time.
